The source of these data is paper PMC4243878 (British Journal of Clinical Pharmacology, 2014).

Values joined by “and” are separate entries in the source; they are usually repeats but may differ in a detail not shown here. Identical values can stand only once. Like-named read-outs stand apart in the source and are kept apart here. Bounds are passed on as bounds.

For data set [1] the following is noted: cited from earlier work.
Data set [2] is classed as in vivo, human. Conditions: Cohort 1, boceprevir 800 mg every 8 h + dolutegravir 50 mg once daily (n = 15); geometric mean (%CVb). The method in brief: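 Cohort 1 took 800 mg oral boceprevir three times daily with 50 mg dolutegravir daily for 10 days, with moderate-fat meals. Plasma was acidified with phosphoric acid, and the stereoisomers were extracted by solid-phase extraction. Analysis was LC-MS/MS with heated nebulizer, positive ion mode, calibrated 0.0052–5.2 and 0.0048–4.8 μg ml−1. Parameters came from noncompartmental steady-state analysis, reported as geometric means (%CVb) and median Tmax, and were compared with label values without statistics.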

For data set [3] the following is noted: cited from earlier work. This is another data set of the same source.
The format of data set [4] is in vivo, human. Conditions: Cohort 2, telaprevir 750 mg every 8 h + dolutegravir 50 mg once daily (n = 15). Put shortly: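 Cohort 2 took 750 mg oral telaprevir three times daily with 50 mg dolutegravir daily for 10 days, with moderate-fat meals. Plasma was acidified with phosphoric acid, and (S)-telaprevir was extracted by supported liquid extraction. Analysis was LC-MS/MS with TurboIonSpray, positive ion mode, calibrated 0.1–20 μg ml−1. Steady-state parameters came from noncompartmental analysis and were compared with label data without formal statistics.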

For data set [5] the following is noted: previous dolutegravir clinical studies; cited from earlier work.
Data set [6] is classed as in vivo, human. Conditions: for Cmin / AUC / Cmax / concentration at 24 h / half-life: geometric mean (95% CI); for AUC / Cmax / concentration at 24 h / half-life: both, human, plasma, oral; for AUC: AUC0–τ; for concentration at 24 h: Cτ. Put shortly:
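Healthy adults took 50 mg oral dolutegravir once daily with a morning moderate-fat meal, alone for 5 days. They then continued for 10 days with boceprevir 800 mg or telaprevir 750 mg three times daily, with no washout. Plasma was assayed by validated LC-MS/MS. Noncompartmental parameters used actual sampling times, with Cτ taken at 24 h postdose. Log-transformed AUC0–τ, Cmax and Cτ were analysed by mixed-model ANOVA (subject random, treatment fixed). Results were given as GLS mean ratios with 95% CI versus dolutegravir alone.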

Data set [7] can be described thus: Safety: adverse events in healthy adult subjects. The format is in vivo, human. The following applies: dolutegravir n = 32, combinations n = 16 each. The method in brief: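 Healthy adults aged 18–65 were randomised into two cohorts of 16. Period 1: 50 mg dolutegravir once daily for 5 days. Period 2, with no washout: Cohort 1 added boceprevir 800 mg three times daily, Cohort 2 added telaprevir 750 mg three times daily, both for 10 days. Doses were given with moderate-fat meals (30% fat, 600 calories). Adverse events were recorded and graded for intensity and drug relatedness.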

Setting [8] is: Boceprevir alone, historical, ref Boceprevir package insert, 2013.
[9] abbreviates: Telaprevir alone, historical, ref Telaprevir package insert, 2013.
Where [10] appears, read: Cohort 1, dolutegravir 50 mg once daily + boceprevir 800 mg every 8 h, Period 2 (n = 13).
[11] abbreviates: Cohort 1, dolutegravir + boceprevir vs. dolutegravir.
[12] abbreviates: Cohort 2, dolutegravir 50 mg once daily + telaprevir 750 mg every 8 h, Period 2 (n = 15).
[13] abbreviates: Cohort 2, dolutegravir + telaprevir vs. dolutegravir.
The mark [14] stands for this setting: 50 mg, Cohort 1, dolutegravir 50 mg once daily alone, Period 1 (n = 16).
The mark [15] stands for this setting: 50 mg, Cohort 2, dolutegravir 50 mg once daily alone, Period 1 (n = 16).
The mark [16] stands for this setting: coadministration with telaprevir vs dolutegravir alone.

Usually Cmax stands for the highest concentration seen after dosing. For orientation: half-life means the time in which the quantity being followed falls by half. As for `CC(C)(C)NC(=O)N[C@H](C(=O)N1C[C@H]2[C@@H]([C@H]1C(=O)NC(CC1CCC1)C(=O)C(N)=O)C2(C)C)C(C)(C)C` (stereo partly shown) [Boceprevir, boceprevir], in data set [1] (setting [8]), the “AUC0–τ” value was 5408 ng·h/mL, the maximum concentration (Cmax) is 1723 ng/mL and the Cmin was 80 ng/mL. In data set [1], the half-life was 3 to 4 h. In addition, in data set [2], the Cmin is 0.07 (23) μg ml^−1 and the Cτ is 0.08 (35) μg ml^−1.
`CCC[C@H](NC(=O)[C@@H]1[C@H]2CCC[C@H]2CN1C(=O)[C@@H](NC(=O)[C@@H](NC(=O)c1cnccn1)C1CCCCC1)C(C)(C)C)C(=O)C(=O)NC1CC1` [Telaprevir, telaprevir]: in data set [3] (setting [9]), the “AUC0–τ” value is 22300 ng·h/mL, the Cmax is 3510 ng/mL and the Cmin is 2030 ng/mL. The half-life in data set [3] is 9 to 10 h. In data set [4] (geometric mean (%CVb)), the Cmin is 1.72 (25) μg ml^−1 and the Cτ is 1.75 (26) μg ml^−1. Further, the Tmax in data set [4] (median (range)) is given as 3.00 (2.0, 4.0) h.
What is called AUC is concentration integrated over time. As to `C[C@@H]1CCO[C@H]2Cn3cc(C(=O)NCc4ccc(F)cc4F)c(=O)c(O)c3C(=O)N12` [Dolutegravir], the “Elevated alanine aminotransferase, frequency” value in data set [5] is listed as <1–2 % of subjects. For the same compound, in data set [6] (setting [10]), the Cmin is given as 1.36 (1.10, 1.68) μg ml^−1; the AUC worked out at 65300 ng·h/mL; the Cmax worked out at 4820 ng/mL; the concentration at 24 h was determined as 1400 ng/mL. The Cmin in data set [6] (Cohort 1, dolutegravir 50 mg once daily alone, Period 1 (n = 16)) is on record as 1.00 (0.79, 1.25) μg ml^−1. In addition, in data set [6] (setting [11]), the “AUC0–τ GLS mean ratio (95% CI)” value is 1.07 (0.924, 1.234); the “Cmax GLS mean ratio (95% CI)” value is 1.05 (0.941, 1.176); the “Cmin GLS mean ratio (95% CI)” value is on record as 1.36 (1.106, 1.684); the “Cτ GLS mean ratio (95% CI)” value is on record as 1.08 (0.878, 1.329). Further, the “t1/2 GLS mean ratio (95% CI)” value in data set [6] (setting [11]) is 1.05 (0.940, 1.166). Moreover, in data set [6] (setting [12]), the Cmin was 2.03 (1.73, 2.38) μg ml^−1; the AUC stood at 84200 ng·h/mL; the Cmax was 5810 ng/mL; the concentration at 24 h was 2090 ng/mL. For the same compound, the Cmin in data set [6] (Cohort 2, dolutegravir 50 mg once daily alone, Period 1 (n = 16)) is 1.18 (0.96, 1.46) μg ml^−1. In addition, in data set [6] (setting [13]), the “AUC0–τ GLS mean ratio (95% CI)” value was 1.25 (1.183, 1.327); the “Cmax GLS mean ratio (95% CI)” value was 1.19 (1.096, 1.282); the “Cmin GLS mean ratio (95% CI)” value is on record as 1.76 (1.570, 1.963); the “Cτ GLS mean ratio (95% CI)” value is given as 1.37 (1.274, 1.468). Also, the “t1/2 GLS mean ratio (95% CI)” value in data set [6] (setting [13]) is reported as 1.18 (1.061, 1.305). In data set [6] (setting [14]), this compound registered an area under the curve (AUC) of 61500 ng·h/mL, a Cmax of 4620 ng/mL and a concentration at 24 h of 1310 ng/mL. Further, in data set [6] (setting [15]), the AUC was determined as 68900 ng·h/mL, the peak level (Cmax) was 4990 ng/mL and the concentration at 24 h was 1590 ng/mL. The same compound gave a half-life in data set [6] (50 mg, t1/2, Cohort 1, dolutegravir 50 mg once daily alone, Period 1 (n = 16)) of 13.2 h. In data set [6] (50 mg, t1/2, Cohort 2, dolutegravir 50 mg once daily alone, Period 1 (n = 16)), this compound showed a half-life of 14.5 h. Besides, the half-life in data set [6] (t1/2, Cohort 1, dolutegravir 50 mg once daily + boceprevir 800 mg every 8 h, Period 2 (n = 13)) was 13.8 h. For the same compound, the half-life in data set [6] (t1/2, Cohort 2, dolutegravir 50 mg once daily + telaprevir 750 mg every 8 h, Period 2 (n = 14)) is 16.7 h. For the same compound, in data set [6] (coadministration with boceprevir vs dolutegravir alone), the “change (increase) in dolutegravir Cτ” value is 8% and < 10%. Besides, in data set [6] (setting [16]), the “increase in dolutegravir AUC0–τ” value was found to be 25%, the “increase in dolutegravir Cmax” value amounted to 19% and the “increase in dolutegravir Cτ” value is 37%. The “change in dolutegravir exposure” value in data set [6] (with boceprevir) stood at 7%. The “change in dolutegravir exposure” value in data set [6] (with telaprevir) amounted to 25%. For the same compound, in data set [7], the “All adverse events: Abdominal pain” value was 0 n (%), the “All adverse events: Anal haemorrhage” value is 0 n (%), the “All adverse events: Anorectal discomfort” value is on record as 0 n (%) and the “All adverse events: Any adverse event” value is reported as 4 (13) n (%). Besides, in data set [7], the “All adverse events: Dysgeusia” value is reported as 0 n (%), the “All adverse events: Haemorrhoids” value is 0 n (%), the “All adverse events: Headache” value is recorded as 2 (6) n (%) and the “All adverse events: Maculopapular rash” value is recorded as 1 (3) n (%). In addition, in data set [7], the “Drug-related adverse events: Abdominal pain” value is recorded as 0 n (%), the “Drug-related adverse events: Any adverse event” value is 2 (6) n (%), the “Drug-related adverse events: Dysgeusia” value is recorded as 0 n (%) and the “Drug-related adverse events: Headache” value is 1 (3) n (%). For the same compound, in data set [7], the “Drug-related adverse events: Maculopapular rash” value is on record as 1 (3) n (%) and the “Subjects withdrawn because of AEs” value is given as 0 n (%).
